According to PubChem BioAssay AID504477 (NMMLSC, 2011):
Active and inactive are the calls of the source.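 The calls were made as follows: active = compounds whose self-toxic dose exceeds tenfold the dose that restores mitoxantrone killing of resistant cells; inactive = the rest.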

Test system: Igrov ABCG2 cells + mitoxantrone, trypan blue viability, 3 d
Assay: ABCG2-mediated mitoxantrone resistance reversal, SAR follow-up, Igrove cells, trypan blue, SAR set 2 (AID 504477)
Method in brief: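 system = ABCG2-expressing Igrove cells | input = 100,000 cells per mL | probe or stimulus = mitoxantrone selective agent at one fixed concentration | dosing = test compound concentration series across 3 logs, 1-100 µM | schedule = 3-day exposure of cells to test compound | technique = trypan blue counts by light microscopy | read-out basis = test compound concentration causing 50% loss of cell viability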

Row | SMILES | CC50
1 | COc1cccc(-c2cc3nc(-c4ccco4)cc(N4CCN(C(C)=O)CC4)n3n2)c1 | > 100 µM
2 | CC(=O)N1CCN(c2cc(-c3ccco3)nc3cc(-c4cccc(Cl)c4)nn23)CC1 | > 100 µM
3 | O=C(c1ccoc1)N1CCN(c2cc(-c3ccco3)nc3cc(-c4ccco4)nn23)CC1 | > 100 µM
4 | CC(=O)N1CCN(c2cc(-c3ccco3)nc3cc(-c4ccccc4)nn23)CC1 | > 100 µM
5 | COc1ccccc1-c1cc(N2CCN(C(=O)c3ccoc3)CC2)n2nc(-c3ccccc3)cc2n1 | > 7.62 µM (inactive)
6 | COc1ccc(-c2cc3nc(-c4ccco4)cc(N4CCN(C(=O)c5ccoc5)CC4)n3n2)cc1 | > 100 µM
